Our source for the EC50 values is PubChem BioAssay AID623976 (Vanderbilt High Throughput Screening Facility, 2012).

The assay deals with G protein-activated inward rectifier potassium channel 4 (Homo sapiens) + G protein-activated inward rectifier potassium channel 1 (Homo sapiens) (UniProt P48544+P48549). In words: activation of Ba2+-sensitive GIRK1/4 currents – HEK-293 hGIRK1/4, whole-cell patch clamp, confirmation (AID 623976). The conditions noted are these: HEK-293 hGIRK1/4, whole-cell patch clamp Ba2+-sensitive current. The essentials:
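Assay system: HEK-293 cells stably expressing human GIRK1/4 channels. Buffer or medium: 20K external solution, KCl pipette solution. Dosing: compound tested at multiple concentrations. Schedule: recording 24-72 h post-plating. Measured by: whole-cell voltage clamp at -70 mV, 2 mM BaCl2-sensitive current.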
Background: The patch-clamp technique gives a direct electrical read-out from membranes.

Chain of G protein-activated inward rectifier potassium channel 4 (Homo sapiens) + G protein-activated inward rectifier potassium channel 1 (Homo sapiens) (P48544 whole entry, looked up): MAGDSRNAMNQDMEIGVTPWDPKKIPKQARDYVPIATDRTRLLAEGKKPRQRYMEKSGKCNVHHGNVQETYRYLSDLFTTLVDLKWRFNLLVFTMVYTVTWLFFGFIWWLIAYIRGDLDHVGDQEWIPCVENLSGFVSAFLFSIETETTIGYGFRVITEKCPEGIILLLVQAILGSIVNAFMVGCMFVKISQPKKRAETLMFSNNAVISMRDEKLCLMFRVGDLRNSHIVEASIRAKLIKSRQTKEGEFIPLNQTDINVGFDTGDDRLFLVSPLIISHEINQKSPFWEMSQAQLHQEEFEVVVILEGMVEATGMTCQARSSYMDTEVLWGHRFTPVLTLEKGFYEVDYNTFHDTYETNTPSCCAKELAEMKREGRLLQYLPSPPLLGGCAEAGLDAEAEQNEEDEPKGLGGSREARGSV
Chain of G protein-activated inward rectifier potassium channel 4 (Homo sapiens) + G protein-activated inward rectifier potassium channel 1 (Homo sapiens) (P48549 whole entry, looked up): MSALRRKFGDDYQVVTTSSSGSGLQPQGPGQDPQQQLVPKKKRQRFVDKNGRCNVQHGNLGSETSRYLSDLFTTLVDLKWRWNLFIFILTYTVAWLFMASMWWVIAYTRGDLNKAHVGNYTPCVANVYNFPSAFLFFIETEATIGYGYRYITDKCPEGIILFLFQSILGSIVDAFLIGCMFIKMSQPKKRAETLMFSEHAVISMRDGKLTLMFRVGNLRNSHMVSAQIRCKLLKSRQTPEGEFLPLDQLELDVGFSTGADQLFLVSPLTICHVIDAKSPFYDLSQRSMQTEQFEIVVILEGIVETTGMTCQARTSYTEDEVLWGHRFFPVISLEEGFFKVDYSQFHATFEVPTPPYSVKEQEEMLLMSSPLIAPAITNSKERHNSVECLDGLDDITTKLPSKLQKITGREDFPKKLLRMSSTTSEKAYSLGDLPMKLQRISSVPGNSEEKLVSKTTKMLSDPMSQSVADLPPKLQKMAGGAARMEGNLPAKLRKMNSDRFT

`Cc1cc(NC(=O)Nc2ccc(F)c(F)c2)n(-c2ccccc2)n1`: the EC50 was 1590 nM.

By EC50 is commonly meant the concentration at which the effect is half-maximal.
